According to paper PMC12046972 (ChemMedChem, 2025):
pIC50: −log10 of the molar value.

Columns and labels:
[1] = biological target: T1, SHIP1 (Homo sapiens, UniProt Q92835); experiment: fluorescence polarization; format: biochemical; details: general statement in the docking discussion
T1 sequence (Q92835 1-1189): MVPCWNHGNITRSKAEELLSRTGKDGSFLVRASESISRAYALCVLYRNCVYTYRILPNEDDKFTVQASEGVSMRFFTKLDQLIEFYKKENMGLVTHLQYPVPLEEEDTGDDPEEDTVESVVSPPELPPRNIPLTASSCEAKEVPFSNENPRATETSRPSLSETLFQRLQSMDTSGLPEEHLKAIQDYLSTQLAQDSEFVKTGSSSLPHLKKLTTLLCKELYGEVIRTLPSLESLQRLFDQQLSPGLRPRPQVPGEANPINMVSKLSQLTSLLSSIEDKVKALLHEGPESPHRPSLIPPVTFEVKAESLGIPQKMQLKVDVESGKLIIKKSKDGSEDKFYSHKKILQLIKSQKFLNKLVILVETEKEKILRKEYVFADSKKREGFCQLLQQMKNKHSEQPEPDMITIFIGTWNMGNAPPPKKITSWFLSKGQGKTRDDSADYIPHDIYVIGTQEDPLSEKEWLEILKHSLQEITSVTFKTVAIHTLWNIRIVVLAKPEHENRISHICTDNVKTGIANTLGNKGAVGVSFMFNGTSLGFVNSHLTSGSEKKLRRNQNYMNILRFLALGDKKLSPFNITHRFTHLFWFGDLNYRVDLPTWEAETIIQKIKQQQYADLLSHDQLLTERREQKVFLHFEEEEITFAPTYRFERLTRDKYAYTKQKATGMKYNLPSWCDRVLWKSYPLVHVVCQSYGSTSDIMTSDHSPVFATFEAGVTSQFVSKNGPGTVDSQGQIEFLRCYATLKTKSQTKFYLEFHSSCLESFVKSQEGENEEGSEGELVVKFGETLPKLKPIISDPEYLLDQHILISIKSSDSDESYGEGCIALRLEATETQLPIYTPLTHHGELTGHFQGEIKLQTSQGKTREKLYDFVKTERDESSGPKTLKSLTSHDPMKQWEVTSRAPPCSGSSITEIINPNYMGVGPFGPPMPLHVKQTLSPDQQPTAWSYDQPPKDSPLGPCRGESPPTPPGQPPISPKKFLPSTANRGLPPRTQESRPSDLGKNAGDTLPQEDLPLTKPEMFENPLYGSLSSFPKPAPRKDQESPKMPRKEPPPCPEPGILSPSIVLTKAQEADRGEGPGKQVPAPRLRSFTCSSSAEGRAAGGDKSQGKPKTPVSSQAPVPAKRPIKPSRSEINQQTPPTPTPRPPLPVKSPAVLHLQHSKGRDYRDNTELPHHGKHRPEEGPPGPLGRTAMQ

[2] = biological target: T1, SHIP1; experiment: malachite green assay for phosphatase activity, SHIP1; format: biochemical; details: described in words; for selectivity between SHIP1 and SHIP2: malachite green assay at 1 mM; for Inhibition of SHIP1: malachite green assay, compounds evaluated at 1 mM
How it was run: (§1)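 Phosphate released from C8-PI(3,4,5)P3 (short-chain substrate used to avoid micelles) measured by malachite green colorimetric readout. Reactions contained only SHIP enzyme, buffer and substrate, with no surfactant. Test compounds were tested at 1 mM from DMSO/buffer mixtures. Values are means of at least 3 measurements, with standard deviation.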

[3] = biological target: T1, SHIP1; details: read-out: IC50 for SHIP1; cited from earlier work
[4] = biological target: T2, SHIP2 (Homo sapiens, UniProt O15357); details: ref 19a; cited from earlier work
T2 sequence (O15357 1-1258): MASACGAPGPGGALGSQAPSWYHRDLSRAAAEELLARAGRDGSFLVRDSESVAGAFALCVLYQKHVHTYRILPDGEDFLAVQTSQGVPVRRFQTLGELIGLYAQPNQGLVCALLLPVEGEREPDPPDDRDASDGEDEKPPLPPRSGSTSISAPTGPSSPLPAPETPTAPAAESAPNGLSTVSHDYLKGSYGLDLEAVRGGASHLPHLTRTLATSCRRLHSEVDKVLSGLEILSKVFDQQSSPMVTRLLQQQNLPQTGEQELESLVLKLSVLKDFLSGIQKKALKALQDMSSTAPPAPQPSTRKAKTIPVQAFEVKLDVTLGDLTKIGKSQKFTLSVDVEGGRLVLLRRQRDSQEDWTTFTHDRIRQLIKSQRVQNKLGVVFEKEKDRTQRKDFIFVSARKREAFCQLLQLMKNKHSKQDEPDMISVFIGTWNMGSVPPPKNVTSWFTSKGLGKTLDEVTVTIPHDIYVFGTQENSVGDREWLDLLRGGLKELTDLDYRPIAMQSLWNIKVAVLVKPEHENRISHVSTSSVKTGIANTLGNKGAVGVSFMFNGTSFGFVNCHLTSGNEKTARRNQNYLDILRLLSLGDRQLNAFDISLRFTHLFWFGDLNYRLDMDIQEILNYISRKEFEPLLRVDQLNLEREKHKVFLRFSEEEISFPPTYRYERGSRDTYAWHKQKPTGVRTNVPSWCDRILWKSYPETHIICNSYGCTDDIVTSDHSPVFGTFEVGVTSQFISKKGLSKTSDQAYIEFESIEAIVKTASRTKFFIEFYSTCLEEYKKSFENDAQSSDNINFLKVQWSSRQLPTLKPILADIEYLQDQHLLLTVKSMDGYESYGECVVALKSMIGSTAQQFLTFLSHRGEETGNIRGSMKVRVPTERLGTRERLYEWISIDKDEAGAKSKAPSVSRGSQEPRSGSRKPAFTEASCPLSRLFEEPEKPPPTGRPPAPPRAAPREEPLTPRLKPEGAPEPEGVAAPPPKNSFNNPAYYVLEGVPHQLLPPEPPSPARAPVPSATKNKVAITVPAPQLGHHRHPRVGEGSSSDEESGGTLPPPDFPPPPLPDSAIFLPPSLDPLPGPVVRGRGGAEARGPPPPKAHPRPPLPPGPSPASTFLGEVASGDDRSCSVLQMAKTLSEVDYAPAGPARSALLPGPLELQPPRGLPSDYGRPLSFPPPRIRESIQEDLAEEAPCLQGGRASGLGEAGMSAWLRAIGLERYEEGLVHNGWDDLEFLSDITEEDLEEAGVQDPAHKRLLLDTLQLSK

[5] = solubility in DMSO; details: in words
[6] = system: mice; details: treatment of mice; cited from earlier work
[7] = system: microglial cell lines; details: a number of microglial cell lines; cited from earlier work
[8] = biological target: T2, SHIP2; experiment: malachite green assay for phosphatase activity, SHIP2; format: biochemical; details: compounds evaluated at 1 mM, described in words
How it was run: as §1

[9] = solubility in water; format: physicochemical; details: in words

| SMILES | Inhibition of SHIP1 [2] | Inhibition of SHIP2 [8] | solubility in water [9] | further results |
| --- | --- | --- | --- | --- |
| CC(C)CCC[C@@H](C)[C@H]1CC[C@H]2[C@@H]3CCC4C[C@H](N)CC[C@]4(C)[C@H]3CC[C@]12C.Cl (stereo partly drawn) [Compound 1, 3α-Aminocholestane Hydrochloride] | significant activity | significant activity | – | selectivity between the two SHIP paralogs [1]: some selectivity for SHIP1; selectivity between SHIP1 and SHIP2 [2]: more selectivity for SHIP1; pIC50 [3]: ~5.00; selective for SHIP1 over SHIP2 [4]: at least 4 fold; solubility in DMSO [5]: insoluble in DMSO; solubility in DMSO ([5]; listed as 3AC): nearly insoluble in DMSO; in vivo bioactivity [6]: in vivo bioactivity comparable to genetic phenotypes observed in SHIP knockout mice; microglial phagocytosis of dead neurons [7]: much less effective |
| CC(C)CCC[C@@H](C)[C@H]1CC[C@H]2[C@@H]3CC[C@H]4C[C@H](NS(C)(=O)=O)CC[C@]4(C)[C@H]3CC[C@]12C [Compound 12] | inactive | inactive | – | – |
| CC(C)CCC[C@@H](C)[C@H]1CC[C@H]2[C@@H]3CC[C@H]4C[C@H](N(C)C)CC[C@]4(C)[C@H]3CC[C@]12C [Compound 15] | active | significantly less effect | – | selectivity between SHIP1 and SHIP2 [2]: selective inhibition of SHIP1 |
| CC(C)CCC[C@@H](C)[C@H]1CC[C@H]2[C@@H]3CC[C@H]4C[C@@H](N)[C@H](N)C[C@]4(C)[C@H]3CC[C@]12C [Compound 47] | least effective inhibitors | least effective inhibitors | insoluble in water | – |

More lines, main results first:

| Inhibition of SHIP1 [2] | Inhibition of SHIP2 [8] | solubility in water [9] | SMILES | further results |
| --- | --- | --- | --- | --- |
| significant activity | significant activity | – | CC(C)CCCC(C)C1CCC2C3CCC4CC(N)CCC4(C)C3CCC12C.Cl (stereo not shown) [Compound 11] | – |
| inactive | inactive | – | CC(=O)NC1CCC2(C)C(CCC3C2CCC2(C)C(C(C)CCCC(C)C)CCC32)C1 (stereo not shown) [Compound 13] | – |
| significant inhibition of SHIP1 | – | insoluble in water | CC(C)CCCC(C)C1CCC2C3CCC4CC(O)C(N)CC4(C)C3CCC12C (stereo not shown) [Compound 37] | – |
| – | – | insoluble in water | CC(C)CCC[C@@H](C)[C@H]1CC[C@H]2[C@@H]3CC[C@H]4CC(N)C(N)C[C@]4(C)[C@H]3CC[C@]12C (stereo partly shown) [Compound 45] | – |
